Measurements published in paper PMC4304654 (Bioorganic & medicinal chemistry, 2012).
Values after ≈ are worked out from the molar mass of the structure shown. Read-outs that look alike come from different tables or passages of the source. Blank lines part the entries; values can stand above or below the molecule they belong to.

Legend:
[1] = Aqueous solubility in the sodium acetate buffer of the fibrillization assay; type: physicochemical
[2] = Full PK evaluation and oral bioavailability of 43; type: in vivo, B6C3F1 mice; settings: mice, 5 mg/kg i.p., 0.5–16 h post-dosing
mice [3] = settings: mouse, in vivo, 100 mg/kg
mice [4] = settings: mouse, in vivo, 50 mg/kg/day
in vivo = settings: female, mouse, 50 mg/kg/day, Calculated free compound level in brain, mice, 3 days of dosing via drinking water at 50 mg/kg/day
[5] = cited from earlier work; for Solubility in assay buffer, upper solubility limit: sodium acetate fibrillization assay buffer, previously reported data ref 7
[6] = target: K18 tau fragment (amino acids 244–369) bearing the P301L mutation (K18PL) (Homo sapiens, UniProt P10636, P618L); settings: 50 μM compound concentration; previously reported data ref 7; cited from earlier work
[7] = Brain and plasma levels 1 h after i.p. administration of 5 mg/kg; type: in vivo, B6C3F1 mice; settings: mice, 1 h after 5 mg/kg i.p.
Procedure, shortened: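 Mice got a single i.p. 5 mg/kg dose of test compound and were sacrificed 1 h later. Perfused brain hemispheres were sonicated in 10 mM ammonium acetate, pH 5.7 (50% w/v). Plasma came from EDTA-treated blood spun 10 min at 4500g, 4 °C. Samples were acetonitrile-precipitated and spun at 15000g. Supernatants went to LC-MS/MS (MRM, C18, 35 °C) and were quantified against matrix-matched linear standard curves.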

[8] = Unbound fraction in plasma by rapid equilibrium dialysis; type: in vitro ADME; settings: mouse, pH 7.4
[9] = mice, 1 h after 5 mg/kg i.p.; previously reported data ref 7; cited from earlier work
[10] = cited from earlier work
[11] = mouse plasma; previously reported data ref 7; cited from earlier work
[12] = mice, 3 days of dosing via drinking water at 50 mg/kg/day

K18 tau fragment (amino acids 244–369) bearing the P301L mutation (K18PL), sequence (P10636 561-686 P618L): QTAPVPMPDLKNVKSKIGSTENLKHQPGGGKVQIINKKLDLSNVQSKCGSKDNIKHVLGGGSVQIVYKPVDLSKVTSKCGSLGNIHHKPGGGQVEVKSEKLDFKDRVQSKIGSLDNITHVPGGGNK

Compound: Nc1scc2c(C(=O)NC3CC3)nn(-c3ccc(F)cc3)c(=O)c12 [Compound 43, 5-Amino-N-cyclopropyl-3-(4-fluorophenyl)-4-oxo-3,4-dihydrothieno[3,4-d]pyridazine-1-carboxamide]
solubility [1]: > 200 µM | Brain exposure [2]: good brain exposure | Signs of toxicity after a single oral administration (mice [3]): only mild and transient lethargy | Adverse events (mice [4]): no visible adverse events | Amount of water consumed (mice [4]): normal | Blood cell counts (mice [4]): no alterations in any blood cell counts | Tolerability (mice [4]; po): well-tolerated with no notable side-effects | Calculated free compound level in brain [12]: 6 nM | Total brain levels [12]: ~ 140 nM | Plasma and brain levels after 30 days versus 3 days in drinking water (mouse, in vivo, 50 mg/kg/day): comparable | concentration at 3 days (in vivo): 6 ± 0.4 nM

Compound: CCOC(=O)c1nn(-c2ccc(Cl)cc2)c(=O)c2c(N)scc12 [Compound 29, Ethyl 5-amino-3-(4-chlorophenyl)-4-oxo-3,4-dihydrothieno-[3,4-d]pyridazine-1-carboxylate]
Solubility in assay buffer, upper solubility limit [5]: 13 µM (≈ 4.55 µg/mL) | K18PL centrifugation assay % Soluble [6]: 47%

solubility [1]: > 200 µM | B/P (total), brain-to-plasma ratio [7]: unity | fraction unbound at 5 h, 1 μM [8]: 0.057 ± 0.005
Compound: CC(C)NC(=O)c1nn(-c2ccc(F)cc2)c(=O)c2c(N)scc12 [Compound 42, 5-Amino-3-(4-fluorophenyl)-N-isopropyl-4-oxo-3,4-dihydrothieno[3,4-d]pyridazine-1-carboxamide]

Compound: Nc1scc2c(C(=O)NC3CC3)nn(-c3ccc(Cl)cc3)c(=O)c12 [Compound 1, 5-Amino-3-(4-chlorophenyl)-N-cyclopropyl-4-oxo-3,4-dihydrothieno[3,4-d]pyridazine-1-carboxamide]
Solubility in assay buffer, upper solubility limit [5]: 32 µM (≈ 11.5 µg/mL) | Water solubility ([5]; text of introduction): ~ 30 μM | K18PL centrifugation assay % Soluble [6]: 69% | B/P (fu), ratio of free drug in brain and plasma [9]: 0.92 ±0.16 | B/P (total), brain-to-plasma ratio [9]: 1.61 ± 0.28 | Brain level [9]: 1300 ± 110 ng/g | Plasma level [9]: 820 ± 150 ng/mL | Bound in brain homogenates ([10]; equilibrium dialysis): ~ 99% | Fu (%) brain, fraction unbound ([10]; mouse brain homogenate, previously reported data ref 7): 1.1 ± 0.6% | Fu (%) plasma, fraction unbound [11]: 1.9 ± 0.2%

solubility [1]: 80 µM (≈ 21.7 µg/mL) | fraction unbound at 5 h, 1 μM [8]: 0.04 ± 0.01
Compound: Cc1nn(Cc2ccccc2)c(=O)c2c(N)scc12 [Compound 62, 7-Amino-2-benzyl-4-methylthieno[3,4-d]pyridazin-1(2H)-one]

Compound: Nc1scc2c(C(=O)O)nn(-c3ccc(Cl)cc3)c(=O)c12 [Compound 37, 5-Amino-3-(4-chlorophenyl)-4-oxo-3,4-dihydrothieno[3,4-d]pyridazine-1-carboxylic acid]
Solubility in assay buffer, upper solubility limit [5]: >200 µM | K18PL centrifugation assay % Soluble [6]: 74%

solubility [1]: > 200 µM | B/P (total), brain-to-plasma ratio [7]: unity | fraction unbound at 5 h, 1 μM [8]: 0.022 ± 0.002
Compound: Nc1scc2c(C(=O)NCC(F)(F)F)nn(-c3ccc(F)cc3)c(=O)c12 [Compound 44, 5-Amino-3-(4-fluorophenyl)-4-oxo-N-(2,2,2-trifluoroethyl)-3,4-dihydrothieno[3,4-d]pyridazine-1-carboxamide]
